Laboratory results as given in ChEMBL document CHEMBL4017533, “Molecular Recognition of Agonists and Antagonists by the Nucleotide-Activated G Protein-Coupled P2Y2 Receptor” (J Med Chem, 2017).
Calls of active or inactive are those of the source. The calls are words filed in the database; no cut-off is given here.

Assays:
Homo sapiens [1] = species on record: Homo sapiens; assay: Agonist activity at P2Y2 receptor R194A mutant (unknown origin) expressed in human 1321N1 astrocytoma cells assessed as increase in intracellular calcium mobilization after 1 hr by Fluo-4 AM dye based fluorescence assay; format: cell-based
Procedure, shortened: (§1)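 Human 1321N1 astrocytoma cells stably carrying wt or point-mutant human P2Y2R, introduced by retrovirus and selected with G418, plated at 50000 cells/well the day before. Cells loaded with fluo-4 AM plus Pluronic F-127 in HBSS for 1 h, then washed. Agonist added at graded concentrations, fluorescence read at ex 488/em 525 nm. […] Carbachol 100 μM acting on endogenous M3 served as the maximum reference.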

[2] = tested on: P2Y purinoceptor 2 (Homo sapiens), P41231 [F261A]; assay: Agonist activity at P2Y2 receptor F261A mutant (unknown origin) expressed in human 1321N1 astrocytoma cells assessed as increase in intracellular calcium mobilization after 1 hr by Fluo-4 AM dye based fluorescence assay; format: functional, cell-based; procedure, shortened: as §1
P2Y purinoceptor 2 (Homo sapiens), P41231 [F261A], sequence (P41231 whole entry F261A): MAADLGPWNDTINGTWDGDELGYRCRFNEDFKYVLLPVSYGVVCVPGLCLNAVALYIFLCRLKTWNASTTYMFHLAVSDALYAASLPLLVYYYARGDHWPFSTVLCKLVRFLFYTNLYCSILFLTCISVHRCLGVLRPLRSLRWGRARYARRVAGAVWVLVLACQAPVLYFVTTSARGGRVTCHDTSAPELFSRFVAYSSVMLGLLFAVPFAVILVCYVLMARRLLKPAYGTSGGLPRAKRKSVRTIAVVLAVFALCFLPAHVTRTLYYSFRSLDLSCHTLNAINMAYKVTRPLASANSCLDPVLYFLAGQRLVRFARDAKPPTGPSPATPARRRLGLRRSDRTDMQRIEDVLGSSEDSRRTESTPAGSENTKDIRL

[3] = tested on: P2Y purinoceptor 2 (Homo sapiens), P41231 [R110A]; assay: Agonist activity at P2Y2 receptor R110A mutant (unknown origin) expressed in human 1321N1 astrocytoma cells assessed as increase in intracellular calcium mobilization after 1 hr by Fluo-4 AM dye based fluorescence assay; format: functional, cell-based; procedure, shortened: as §1
P2Y purinoceptor 2 (Homo sapiens), P41231 [R110A], sequence (P41231 whole entry R110A): as the sequence (P41231 whole entry F261A) above, with R110A, A261F counted along it

Homo sapiens [4] = species on record: Homo sapiens; assay: Selectivity ratio of EC50 for P2Y2 receptor R272A mutant (unknown origin) to EC50 for wild type P2Y2 receptor (unknown origin)
[5] = tested on: P2Y purinoceptor 2 (Homo sapiens), P41231 [Y288F]; assay: (§2) Agonist activity at P2Y2 receptor Y288F mutant (unknown origin) expressed in human 1321N1 astrocytoma cells assessed as increase in intracellular calcium mobilization after 1 hr by Fluo-4 AM dye based fluorescence assay; format: functional, cell-based; procedure, shortened: as §1
P2Y purinoceptor 2 (Homo sapiens), P41231 [Y288F], sequence (P41231 whole entry Y288F): as the sequence (P41231 whole entry F261A) above, with A261F, Y288F counted along it

[6] = tested on: P2Y purinoceptor 2 (Homo sapiens), P41231 [Y114F]; assay: Agonist activity at P2Y2 receptor Y114F mutant (unknown origin) expressed in human 1321N1 astrocytoma cells assessed as increase in intracellular calcium mobilization after 1 hr by Fluo-4 AM dye based fluorescence assay; format: functional, cell-based; procedure, shortened: as §1
P2Y purinoceptor 2 (Homo sapiens), P41231 [Y114F], sequence (P41231 whole entry Y114F): as the sequence (P41231 whole entry F261A) above, with Y114F, A261F counted along it

[7] = tested on: P2Y purinoceptor 2 (Homo sapiens), P41231 [Y288A]; assay: Agonist activity at P2Y2 receptor Y288A mutant (unknown origin) expressed in human 1321N1 astrocytoma cells assessed as increase in intracellular calcium mobilization after 1 hr by Fluo-4 AM dye based fluorescence assay; format: functional, cell-based; procedure, shortened: as §1
P2Y purinoceptor 2 (Homo sapiens), P41231 [Y288A], sequence (P41231 whole entry Y288A): as the sequence (P41231 whole entry F261A) above, with A261F, Y288A counted along it

[8] = tested on: P2Y purinoceptor 2 (Homo sapiens), P41231 [R265A]; assay: Agonist activity at P2Y2 receptor R265A mutant (unknown origin) expressed in human 1321N1 astrocytoma cells assessed as increase in intracellular calcium mobilization after 1 hr by Fluo-4 AM dye based fluorescence assay; format: functional, cell-based; procedure, shortened: as §1
P2Y purinoceptor 2 (Homo sapiens), P41231 [R265A], sequence (P41231 whole entry R265A): as the sequence (P41231 whole entry F261A) above, with A261F, R265A counted along it

Homo sapiens [9] = species on record: Homo sapiens; assay: Selectivity ratio of EC50 for P2Y2 receptor R194H mutant (unknown origin) to EC50 for wild type P2Y2 receptor (unknown origin)
[10] = tested on: P2Y purinoceptor 2 (Homo sapiens), P41231 [R292A]; assay: Agonist activity at P2Y2 receptor R292A mutant (unknown origin) expressed in human 1321N1 astrocytoma cells assessed as increase in intracellular calcium mobilization after 1 hr by Fluo-4 AM dye based fluorescence assay; format: functional, cell-based; procedure, shortened: as §1
P2Y purinoceptor 2 (Homo sapiens), P41231 [R292A], sequence (P41231 whole entry R292A): as the sequence (P41231 whole entry F261A) above, with A261F, R292A counted along it

P2Y purinoceptor 2 [11] = target: T1, P2Y purinoceptor 2 (Homo sapiens, UniProt P41231); assay: (§3) Antagonist activity at wild type P2Y2 receptor (unknown origin) expressed in human 1321N1 astrocytoma cells assessed as inhibition of UTP-induced increase in intracellular calcium mobilization preincubated for 30 mins followed by UTP addition measured after 1 hr by Fluo-4 AM dye based fluorescence assay; format: functional, cell-based
T1 sequence (P41231 whole entry): as the sequence (P41231 whole entry F261A) above, with A261F counted along it
Procedure, shortened: (§4)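 Stably transduced 1321N1 cells expressing wt or mutant human P2Y2R were loaded with fluo-4 AM/Pluronic F-127 in HBSS for 1 h. Test compound was preincubated for 30 min, then UTP was injected at the EC80 determined for each cell line. Calcium fluorescence was read at ex 488/em 525 nm. IC50 was obtained by nonlinear regression, n ≥ 3.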

Homo sapiens [12] = species on record: Homo sapiens; assay: Selectivity ratio of IC50 for P2Y2 receptor Y268F mutant (unknown origin) to IC50 for wild type P2Y2 receptor (unknown origin)
Procedure, shortened: (§5)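 Human P2Y2R, wild type or single point mutant, retrovirally transduced into 1321N1 astrocytoma cells and selected with G418. Cells were seeded at 50000/well overnight, loaded with fluo-4 AM for 1 h in HBSS, and preincubated with antagonist for 30 min. UTP was then injected at its EC80 for that cell line. Calcium fluorescence was read at ex 488/em 525 nm. IC50 was fitted by nonlinear regression (n ≥ 3), and the ratio was taken as mutant IC50 over wild-type IC50.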

Homo sapiens [13] = species on record: Homo sapiens; assay: Selectivity ratio of IC50 for P2Y2 receptor Y288F mutant (unknown origin) to IC50 for wild type P2Y2 receptor (unknown origin); procedure, shortened: as §5
Homo sapiens [14] = species on record: Homo sapiens; assay: Selectivity ratio of IC50 for P2Y2 receptor R194H mutant (unknown origin) to IC50 for wild type P2Y2 receptor (unknown origin)
Homo sapiens [15] = species on record: Homo sapiens; assay: Selectivity ratio of IC50 for P2Y2 receptor F261A mutant (unknown origin) to IC50 for wild type P2Y2 receptor (unknown origin)
Homo sapiens [16] = species on record: Homo sapiens; assay: Selectivity ratio of IC50 for P2Y2 receptor Y114F mutant (unknown origin) to IC50 for wild type P2Y2 receptor (unknown origin); procedure, shortened: as §5
[17] = tested on: P2Y purinoceptor 2 (Homo sapiens), P41231 [Y114F]; assay: as §3, with “receptor Y114F mutant” for “receptor”; format: functional, cell-based; procedure, shortened: as §4
Homo sapiens [18] = species on record: Homo sapiens; assay: as §3, with “receptor R194H mutant” for “receptor”; format: cell-based; procedure, shortened: as §4
Homo sapiens [19] = species on record: Homo sapiens; assay: as §3, with “receptor Y114A mutant” for “receptor”; format: cell-based; procedure, shortened: as §4
Homo sapiens [20] = species on record: Homo sapiens; assay: Selectivity ratio of EC50 for P2Y2 receptor F111A mutant (unknown origin) to EC50 for wild type P2Y2 receptor (unknown origin)
Homo sapiens [21] = species on record: Homo sapiens; assay: Selectivity ratio of EC50 for P2Y2 receptor Y288F mutant (unknown origin) to EC50 for wild type P2Y2 receptor (unknown origin)
Homo sapiens [22] = species on record: Homo sapiens; assay: Selectivity ratio of EC50 for P2Y2 receptor Y114F mutant (unknown origin) to EC50 for wild type P2Y2 receptor (unknown origin)
P2Y purinoceptor 2 [23] = target: P2Y purinoceptor 2 (Homo sapiens, UniProt P41231, Y288F); assay: as §2; format: functional, cell-based; procedure, shortened: as §1
P2Y purinoceptor 2 (Homo sapiens, UniProt P41231, Y288F), sequence (P41231 whole entry Y288F): as the sequence (P41231 whole entry F261A) above, with A261F, Y288F counted along it

Homo sapiens [24] = species on record: Homo sapiens; assay: Selectivity ratio of EC50 for P2Y2 receptor S193A mutant (unknown origin) to EC50 for wild type P2Y2 receptor (unknown origin)
Homo sapiens [25] = species on record: Homo sapiens; assay: Selectivity ratio of EC50 for P2Y2 receptor Y268F mutant (unknown origin) to EC50 for wild type P2Y2 receptor (unknown origin)
Homo sapiens [26] = species on record: Homo sapiens; assay: Selectivity ratio of EC50 for P2Y2 receptor R194A mutant (unknown origin) to EC50 for wild type P2Y2 receptor (unknown origin)
Homo sapiens [27] = species on record: Homo sapiens; assay: Selectivity ratio of EC50 for P2Y2 receptor Y269F mutant (unknown origin) to EC50 for wild type P2Y2 receptor (unknown origin)
P2Y purinoceptor 2 [28] = target: P2Y purinoceptor 2 (Homo sapiens, UniProt P41231, S193A); assay: Agonist activity at P2Y2 receptor S193A mutant (unknown origin) expressed in human 1321N1 astrocytoma cells assessed as increase in intracellular calcium mobilization after 1 hr by Fluo-4 AM dye based fluorescence assay; format: functional, cell-based; procedure, shortened: as §1
P2Y purinoceptor 2 (Homo sapiens, UniProt P41231, S193A), sequence (P41231 whole entry S193A): as the sequence (P41231 whole entry F261A) above, with S193A, A261F counted along it

P2Y purinoceptor 2 [29] = target: T1, P2Y purinoceptor 2; assay: Agonist activity at wild type P2Y2 receptor (unknown origin) expressed in human 1321N1 astrocytoma cells assessed as increase in intracellular calcium mobilization after 1 hr by Fluo-4 AM dye based fluorescence assay; format: functional, cell-based; procedure, shortened: as §1
Homo sapiens [30] = species on record: Homo sapiens; assay: Selectivity ratio of EC50 for P2Y2 receptor H184A mutant (unknown origin) to EC50 for wild type P2Y2 receptor (unknown origin)
P2Y purinoceptor 2 [31] = target: P2Y purinoceptor 2 (Homo sapiens, UniProt P41231, H184A); assay: Agonist activity at P2Y2 receptor H184A mutant (unknown origin) expressed in human 1321N1 astrocytoma cells assessed as increase in intracellular calcium mobilization after 1 hr by Fluo-4 AM dye based fluorescence assay; format: functional, cell-based; procedure, shortened: as §1
P2Y purinoceptor 2 (Homo sapiens, UniProt P41231, H184A), sequence (P41231 whole entry H184A): as the sequence (P41231 whole entry F261A) above, with H184A, A261F counted along it

Homo sapiens [32] = species on record: Homo sapiens; assay: Selectivity ratio of EC50 for P2Y2 receptor F261A mutant (unknown origin) to EC50 for wild type P2Y2 receptor (unknown origin)

Nc1ncnc2c1ncn2[C@@H]1O[C@H](COP(=O)(O)OP(=O)(O)OP(=O)(O)OP(=O)(O)OC[C@@H]2O[C@H](n3cnc4c(N)ncnc43)[C@@H](O)[C@H]2O)[C@@H](O)[C@H]1O
Activity (Homo sapiens [1]): inactive
Activity [2]: inactive
Activity [3]: inactive
Ratio EC50 (Homo sapiens [4]): > 4000
Activity [5]: inactive
Activity [6]: inactive
Activity [7]: inactive
Activity [8]: inactive
Ratio EC50 (Homo sapiens [9]): 25
Activity [10]: inactive

Cc1ccc2c(c1)C=Cc1cc(C)ccc1C2c1cn(Cc2ccc(C(=O)Nc3nnn[nH]3)o2)c(=O)[nH]c1=S
inhibition (P2Y purinoceptor 2 [11]): Active
Ratio IC50 (Homo sapiens [12]): < 3
Ratio IC50 (Homo sapiens [13]): < 3
Ratio IC50 (Homo sapiens [14]): < 3
Ratio IC50 (Homo sapiens [15]): < 3
Ratio IC50 (Homo sapiens [16]): < 3

Cc1cccc(Nc2ccc(Nc3cc(S(=O)(=O)O)c(N)c4c3C(=O)c3ccccc3C4=O)cc2C(=O)O)c1C
inhibition (P2Y purinoceptor 2 [11]): Active
inhibition [17]: Active
inhibition (Homo sapiens [18]): Active

Nc1c(S(=O)(=O)O)cc(Nc2ccc(Nc3ccccc3Cl)c(C(=O)O)c2)c2c1C(=O)c1ccccc1C2=O
inhibition (P2Y purinoceptor 2 [11]): Active

Nc1c(S(=O)(=O)O)cc(Nc2ccccc2)c2c1C(=O)c1ccccc1C2=O
inhibition (Homo sapiens [19]): Active
inhibition (P2Y purinoceptor 2 [11]): Active
inhibition [17]: Active
inhibition (Homo sapiens [18]): Active

Nc1ncnc2c1ncn2[C@@H]1O[C@H](COP(=O)(O)OP(=O)(O)OP(=O)(O)O)[C@@H](O)[C@H]1O
Ratio EC50 (Homo sapiens [4]): 350

O=c1ccn([C@@H]2O[C@H](COP(=O)(O)OP(=O)(O)OP(=O)(O)O)[C@@H](O)[C@H]2O)c(=O)[nH]1 [URIDINE TRIPHOSPHATE]
Activity (Homo sapiens [1]): Active
Ratio EC50 (Homo sapiens [20]): 10 to 50
Ratio EC50 (Homo sapiens [21]): 150
Activity [2]: Active
Activity [3]: inactive
Ratio EC50 (Homo sapiens [22]): 300
Ratio EC50 (Homo sapiens [4]): 350
EC50 (P2Y purinoceptor 2 [23]): 911 nM
Ratio EC50 (Homo sapiens [24]): 10 to 50
Activity [6]: Active
Activity [7]: inactive
Activity [8]: inactive
Ratio EC50 (Homo sapiens [25]): 10 to 50
Ratio EC50 (Homo sapiens [26]): 10 to 50
Ratio EC50 (Homo sapiens [27]): 10 to 50
EC50 (P2Y purinoceptor 2 [28]): 70.6 nM
Ratio EC50 (Homo sapiens [9]): 50
EC50 (P2Y purinoceptor 2 [29]): 5.61 nM
Ratio EC50 (Homo sapiens [30]): > 100
Activity [10]: inactive
EC50 (P2Y purinoceptor 2 [31]): 996 nM
Ratio EC50 (Homo sapiens [32]): 100

CSc1nc(N)c2ncn([C@@H]3O[C@H](COP(=O)(O)OP(=O)(O)OP(=O)(O)O)[C@@H](O)[C@H]3O)c2n1
Ratio EC50 (Homo sapiens [4]): 350
